Laboratory results published in BindingDB's records for doi:10.1021/jm980495r (Institute of Mutagenesis and Differentiation, 1999).
pKd: −log10 of the molar value.

Columns and labels:
[1] = target: T1, B2 bradykinin receptor (Cavia porcellus, UniProt O70526); assay: Antagonistic activity against Bradykinin receptor B2 of guinea pig ileum longitudinal smooth muscle.
T1 sequence (O70526 whole entry): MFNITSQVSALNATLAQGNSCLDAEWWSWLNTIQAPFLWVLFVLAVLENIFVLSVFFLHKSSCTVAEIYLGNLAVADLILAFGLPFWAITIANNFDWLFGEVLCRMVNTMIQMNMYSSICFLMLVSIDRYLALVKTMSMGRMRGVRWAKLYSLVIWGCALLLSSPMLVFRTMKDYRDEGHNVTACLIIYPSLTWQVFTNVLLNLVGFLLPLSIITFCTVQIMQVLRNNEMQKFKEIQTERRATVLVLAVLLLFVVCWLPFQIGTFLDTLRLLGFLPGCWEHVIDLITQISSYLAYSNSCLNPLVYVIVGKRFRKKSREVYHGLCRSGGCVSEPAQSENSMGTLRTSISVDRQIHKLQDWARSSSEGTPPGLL
Method in brief: (§1)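 Guinea pig ileum longitudinal muscle-myenteric plexus strips in oxygenated (95% O2/5% CO2) Krebs with indomethacin, guanethidine (3 μM each), chlorpheniramine, atropine (1 μM each). Cumulative BK curves with thiorphan, bestatin, captopril (1 μM each); antagonist given 15 min before repeat curve at 1–10 μM. Contraction read-out; pA2 (dose ratio 2), mean ± SE of 4–15 experiments.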

[2] = target: T2, B1 bradykinin receptor (Rattus norvegicus, UniProt P97583); assay: Antagonistic activity against Bradykinin receptor B1 of rat ileum longitudinal smooth muscle.
T2 sequence (P97583 whole entry): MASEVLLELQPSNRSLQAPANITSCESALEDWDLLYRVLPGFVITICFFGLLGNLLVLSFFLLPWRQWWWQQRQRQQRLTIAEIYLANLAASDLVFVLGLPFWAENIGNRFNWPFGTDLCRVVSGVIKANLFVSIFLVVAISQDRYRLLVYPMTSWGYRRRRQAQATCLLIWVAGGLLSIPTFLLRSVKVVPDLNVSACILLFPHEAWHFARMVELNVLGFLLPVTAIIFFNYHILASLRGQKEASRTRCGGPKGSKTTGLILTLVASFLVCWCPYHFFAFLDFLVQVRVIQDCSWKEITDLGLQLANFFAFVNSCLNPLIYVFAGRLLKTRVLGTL
Method in brief: as §1, with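 “Rat” for “Guinea pig”, “desArg9-BK” for “BK”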

Row | Compound | pKd [1] | pKd [2]
1 | N=C(N)NCCC[C@@H](N)C(=O)N[C@@H](CCCNC(=N)N)C(=O)N1CCC[C@H]1C(=O)N1CC(O)C[C@H]1C(=O)NCC(=O)N[C@H](C(=O)N[C@@H](CO)C(=O)N[C@@H](C(=O)N1C(C(=O)N[C@H](CCCNC(=N)N)C(=O)O)C[C@@H]2CCCC[C@@H]21)C1Cc2ccccc2C1)C1Cc2ccccc2C1 (some centres undefined) [B-9430] | 8.20 | 7.70
2 | N=C(N)NCCC[C@H](NC(=O)[C@H](CCCCN)NC(=O)[C@@H](N)CCCCN)C(=O)N1CCC[C@H]1C(=O)N1CC(O)C[C@H]1C(=O)NCC(=O)N[C@H](C(=O)N[C@@H](CO)C(=O)N[C@@H](C(=O)N1C(C(=O)O)C[C@@H]2CCCC[C@@H]21)C1Cc2ccccc2C1)C1Cc2ccccc2C1 (some centres undefined) [B-9858] | 5.50 | 8.10
